Reference: ChEMBL document CHEMBL3297654, “Synthesis, antimicrobial and cytotoxic activities, and structure-activity relationships of gypsogenin derivatives against human cancer cells” (Eur J Med Chem, 2014)
Values after ≈ are worked out from the molar mass of the structure shown. Active and inactive are the calls of the source. The rule behind the calls is not given here.

Columns and labels:
HL-60 [1] = test: Induction of apoptosis in human HL60 cells at 20 uM after 48 hrs by Hoechst 33258/propidium iodide staining based phase contrast microscopic analysis; assay type: functional
How it was run: (§1)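 Cells in 48-well plates treated with 0.5, 10, 20 or 40 µM for 24 and 48 h. Values are read at 48 h, 20 µM for test agents and 0.5 µM for controls. Staining is Hoechst 33258/propidium iodide double staining with fluorescence microscopy. Blue nuclei are viable or early-to-mid apoptotic, and pink nuclei are late apoptotic or necrotic. Apoptosis and necrosis are scored from chromatin condensation as % of cells. Cells are grown at 37 °C in 5% CO2 in RPMI, DMEM or McCoy's 5A with 10–15% heat-inactivated FCS.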

SAOS-2 [2] = test: Induction of apoptosis in human Saos2 cells at 20 uM after 48 hrs by Hoechst 33258/propidium iodide staining based phase contrast microscopic analysis; assay type: functional; how it was run: as §1
Caco-2 [3] = test: Antiproliferative activity against human Caco2 cells after 24 and 72 hrs by MTT assay; assay type: functional, cell-based
How it was run: (§2)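 ATCC human cell lines are kept in RPMI, DMEM or McCoy's 5A with 10–15% heat-inactivated FCS at 37 °C and 5% CO2. They are seeded at 1×10^4–1×10^5 cells/mL in 48-well plates and exposed to 0.5, 10, 20 or 40 µM. Viability is read by MTT (590 nm) at 24 and 72 h. Growth is expressed relative to untreated cells and IC50 is fitted, in triplicate.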

[4] = test system: Staphylococcus epidermidis; test: Antimicrobial activity against Staphylococcus epidermidis ATCC 12228 assessed as zone of inhibition at 30 uL for 24 hrs at 37 degC by disk diffusion test; assay type: functional, organism-based
How it was run: (§3)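 Compound (30 µL of a fresh 1000 µg/mL DMSO stock) goes into a 6 mm well cut in Mueller Hinton agar inoculated with 0.1 mL broth culture adjusted to 0.5 McFarland (about 1×10^8 cells/mL). Plates are incubated 24 h at 37 °C, then zone of inhibition diameter is measured in mm.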

MCF7 [5] = test: Induction of necrosis in human MCF7 cells at 20 uM after 48 hrs by Hoechst 33258/propidium iodide staining based phase contrast microscopic analysis; assay type: functional; how it was run: as §1
Candida albicans = test: Antimicrobial activity against Candida albicans ATCC 10231 assessed as zone of inhibition at 30 uL for 24 hrs at 30 degC by disk diffusion test; assay type: functional, organism-based
How it was run: (§4)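 Agar well diffusion on Mueller Hinton agar seeded with 0.1 mL broth culture (18–24 h), adjusted to 0.5 McFarland (about 1×10^8 bacteria or 1×10^6 yeast cells/mL). A 6 mm well is filled with 30 µL of compound from a fresh 1000 µg/mL DMSO stock. Plates are held at 30 °C for 24 h and inhibition zone diameter is read in mm.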

Bacillus cereus [6] = test: Antimicrobial activity against Bacillus cereus ATCC 11778 assessed as zone of inhibition at 30 uL for 24 hrs at 30 degC by disk diffusion test; assay type: functional; how it was run: as §4
Caco-2 [7] = test: Induction of apoptosis in human Caco2 cells at 20 uM after 48 hrs by Hoechst 33258/propidium iodide staining based phase contrast microscopic analysis; assay type: functional; how it was run: as §1
Saccharomyces cerevisiae = test: Antimicrobial activity against Saccharomyces cerevisiae ATCC 9763 assessed as zone of inhibition at 30 uL for 24 hrs at 30 degC by disk diffusion test; assay type: functional, organism-based; how it was run: as §4
Micrococcus luteus = test: Antimicrobial activity against Micrococcus luteus ATCC 9341 assessed as zone of inhibition at 30 uL for 24 hrs at 30 degC by disk diffusion test; assay type: functional, organism-based; how it was run: as §4
Bacillus subtilis [8] = test: Antimicrobial activity against Bacillus subtilis ATCC 6633 assessed as zone of inhibition at 30 uL for 24 hrs at 30 degC by disk diffusion test; assay type: functional; how it was run: as §4
Caco-2 [9] = test: Induction of necrosis in human Caco2 cells at 20 uM after 48 hrs by Hoechst 33258/propidium iodide staining based phase contrast microscopic analysis; assay type: functional; how it was run: as §1
Klebsiella pneumoniae = test: Antimicrobial activity against Klebsiella pneumoniae ATCC 13882 assessed as zone of inhibition at 30 uL for 24 hrs at 37 degC by disk diffusion test; assay type: functional, organism-based; how it was run: as §3
HL-60 [10] = test: Induction of necrosis in human HL60 cells at 20 uM after 48 hrs by Hoechst 33258/propidium iodide staining based phase contrast microscopic analysis; assay type: functional; how it was run: as §1
HeLa [11] = test: Antiproliferative activity against human HeLa cells after 24 and 72 hrs by MTT assay; assay type: functional, cell-based; how it was run: as §2
MCF7 [12] = test: Antiproliferative activity against human MCF7 cells after 24 and 72 hrs by MTT assay; assay type: functional, cell-based; how it was run: as §2
Escherichia coli = test: Antimicrobial activity against Escherichia coli ATCC 25922 assessed as zone of inhibition at 30 uL for 24 hrs at 37 degC by disk diffusion test; assay type: functional, organism-based; how it was run: as §3
HeLa [13] = test: Induction of necrosis in human HeLa cells at 20 uM after 48 hrs by Hoechst 33258/propidium iodide staining based phase contrast microscopic analysis; assay type: functional; how it was run: as §1
HT-29 [14] = test: Induction of apoptosis in human HT-29 cells at 20 uM after 48 hrs by Hoechst 33258/propidium iodide staining based phase contrast microscopic analysis; assay type: functional; how it was run: as §1
Candida tropicalis = test: Antimicrobial activity against Candida tropicalis assessed as zone of inhibition at 30 uL for 24 hrs at 30 degC by disk diffusion test; assay type: functional, organism-based; how it was run: as §4
SAOS-2 [15] = test: Induction of necrosis in human Saos2 cells at 20 uM after 48 hrs by Hoechst 33258/propidium iodide staining based […] microscopic analysis; assay type: functional; how it was run: as §1
Bacillus subtilis [16] = test: Antimicrobial activity against Bacillus subtilis ATCC 6633 for 24 hrs by microdillution method; assay type: functional
How it was run: (§5)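 Broth microdilution. Compound is dissolved in DMSO (2 mg/mL) and diluted in Mueller Hinton broth as two-fold serial dilutions from 256 to 0.125 µg/mL. Bacteria are pre-grown in nutrient broth at 30 °C, and the final inoculum is about 10^6 cfu/mL. Tests are incubated 37 °C for 24 h. MIC is the lowest concentration giving complete inhibition. Streptomycin is the positive control.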

[17] = Antiproliferative activity against human Saos2 cells after 24 and 72 hrs by MTT assay; assay type: functional, cell-based; settings: SAOS-2; how it was run: as §2
HeLa [18] = test: Induction of apoptosis in human HeLa cells at 20 uM after 48 hrs by Hoechst 33258/propidium iodide staining based phase contrast microscopic analysis; assay type: functional; how it was run: as §1
MCF7 [19] = test: Induction of apoptosis in human MCF7 cells at 20 uM after 48 hrs by Hoechst 33258/propidium iodide staining based phase contrast microscopic analysis; assay type: functional; how it was run: as §1
HT-29 [20] = test: Induction of necrosis in human HT-29 cells at 20 uM after 48 hrs by Hoechst 33258/propidium iodide staining based phase contrast microscopic analysis; assay type: functional; how it was run: as §1
HL-60 [21] = test: Antiproliferative activity against human HL60 cells after 24 and 72 hrs by MTT assay; assay type: functional, cell-based; how it was run: as §2
Proteus vulgaris = test: Antimicrobial activity against Proteus vulgaris ATCC 33420 assessed as zone of inhibition at 30 uL for 24 hrs at 37 degC by disk diffusion test; assay type: functional, organism-based; how it was run: as §3
HT-29 [22] = test: Antiproliferative activity against human HT-29 cells after 24 and 72 hrs by MTT assay; assay type: functional, cell-based; how it was run: as §2
Bacillus thuringiensis [23] = test: Antimicrobial activity against Bacillus thuringiensis for 24 hrs by microdillution method; assay type: functional; how it was run: as §5
Enterococcus faecalis = test: Antimicrobial activity against Enterococcus faecalis ATCC 29212 assessed as zone of inhibition at 30 uL for 24 hrs at 37 degC by disk diffusion test; assay type: functional, organism-based; how it was run: as §3
Pseudomonas aeruginosa = test: Antimicrobial activity against Pseudomonas aeruginosa ATCC 35032 assessed as zone of inhibition at 30 uL for 24 hrs at 37 degC by disk diffusion test; assay type: functional, organism-based; how it was run: as §3
Bacillus thuringiensis [24] = test: Antimicrobial activity against Bacillus thuringiensis assessed as zone of inhibition at 30 uL for 24 hrs at 30 degC by disk diffusion test; assay type: functional; how it was run: as §4
Staphylococcus aureus = test: Antimicrobial activity against Staphylococcus aureus ATCC 25923 assessed as zone of inhibition at 30 uL for 24 hrs at 37 degC by disk diffusion test; assay type: functional, organism-based; how it was run: as §3
Salmonella typhimurium = test: Antimicrobial activity against Salmonella typhimurium ATCC 14028 assessed as zone of inhibition at 30 uL for 24 hrs at 37 degC by disk diffusion test; assay type: functional, organism-based; settings: Salmonella enterica subsp. enterica serovar Typhimurium; how it was run: as §3
Bacillus cereus [25] = test: Antimicrobial activity against Bacillus cereus ATCC 11778 for 24 hrs by microdillution method; assay type: functional; how it was run: as §5
Nakaseomyces glabratus = test: Antimicrobial activity against Candida glabrata assessed as zone of inhibition at 30 uL for 24 hrs at 30 degC by disk diffusion test; assay type: functional, organism-based; how it was run: as §4
Cyberlindnera jadinii = test: Antimicrobial activity against Candida utilis ATCC 9950 assessed as zone of inhibition at 30 uL for 24 hrs at 30 degC by disk diffusion test; assay type: functional, organism-based; how it was run: as §4

IC50 (Caco-2 [3])	IC50 (HeLa [11])	IC50 (MCF7 [12])	SMILES	Activity (HL-60 [1])	Activity (SAOS-2 [2])	diameter of the inhibition zone (DIZ) [4]	Activity (MCF7 [5])	diameter of the inhibition zone (DIZ) (Candida albicans)	diameter of the inhibition zone (DIZ) (Bacillus cereus [6])	Activity (Caco-2 [7])	diameter of the inhibition zone (DIZ) (Saccharomyces cerevisiae)	diameter of the inhibition zone (DIZ) (Micrococcus luteus)	diameter of the inhibition zone (DIZ) (Bacillus subtilis [8])	Activity (Caco-2 [9])	diameter of the inhibition zone (DIZ) (Klebsiella pneumoniae)	Activity (HL-60 [10])	diameter of the inhibition zone (DIZ) (Escherichia coli)	Activity (HeLa [13])	Activity (HT-29 [14])	diameter of the inhibition zone (DIZ) (Candida tropicalis)	also measured
20.3 µM	40.3 µM	9.9 µM	CC(=O)O[C@H]1CC[C@]2(C)[C@H]3CC=C4[C@@H]5CC(C)(C)CC[C@]5(C(=O)OCc5ccccc5)CC[C@@]4(C)[C@]3(C)CC[C@H]2[C@]1(C)/C=N/O	5%	24%	inactive	48%	inactive	inactive	19%	inactive	inactive	inactive	33%	inactive	50%	inactive	50%	24%	inactive	Activity (SAOS-2 [15]): 44%; MIC (Bacillus subtilis [16]): inactive; IC50 [17]: 11.7 µM; Activity (HeLa [18]): 15%; Activity (MCF7 [19]): 10%; Activity (HT-29 [20]): 14%; IC50 (HL-60 [21]): 8.68 µM; diameter of the inhibition zone (DIZ) (Proteus vulgaris): inactive; IC50 (HT-29 [22]): 21.4 µM; MIC (Bacillus thuringiensis [23]): inactive; diameter of the inhibition zone (DIZ) (Enterococcus faecalis): inactive; diameter of the inhibition zone (DIZ) (Pseudomonas aeruginosa): inactive; diameter of the inhibition zone (DIZ) (Bacillus thuringiensis [24]): inactive; diameter of the inhibition zone (DIZ) (Staphylococcus aureus): inactive; diameter of the inhibition zone (DIZ) (Salmonella typhimurium): inactive; MIC (Bacillus cereus [25]): inactive; diameter of the inhibition zone (DIZ) (Nakaseomyces glabratus): inactive; diameter of the inhibition zone (DIZ) (Cyberlindnera jadinii): inactive
17.4 µM	35 µM	20.5 µM	CC(=O)O[C@H]1CC[C@]2(C)[C@H]3CC=C4[C@@H]5CC(C)(C)CC[C@]5(C(=O)O)CC[C@@]4(C)[C@]3(C)CC[C@H]2[C@]1(C)C=O	8%	3%	inactive	29%	inactive	9 mm	3%	inactive	inactive	11 mm	55%	inactive	25%	inactive	33%	0.8%	inactive	Activity (SAOS-2 [15]): 44%; MIC (Bacillus subtilis [16]; ATCC 6633, 24 h): 64 µg/mL (≈ 125 µM); IC50 [17]: 8.24 µM; Activity (HeLa [18]): 4%; Activity (MCF7 [19]): 5%; Activity (HT-29 [20]): 20%; IC50 (HL-60 [21]): 10.8 µM; diameter of the inhibition zone (DIZ) (Proteus vulgaris): inactive; IC50 (HT-29 [22]): 11.1 µM; MIC (Bacillus thuringiensis [23]): 128 µg/mL (≈ 250 µM); diameter of the inhibition zone (DIZ) (Enterococcus faecalis): inactive; diameter of the inhibition zone (DIZ) (Pseudomonas aeruginosa): inactive; diameter of the inhibition zone (DIZ) (Bacillus thuringiensis [24]): 10 mm; diameter of the inhibition zone (DIZ) (Staphylococcus aureus): inactive; diameter of the inhibition zone (DIZ) (Salmonella typhimurium): inactive; MIC (Bacillus cereus [25]; ATCC 11778, 24 h): 128 µg/mL (≈ 250 µM); diameter of the inhibition zone (DIZ) (Nakaseomyces glabratus): inactive; diameter of the inhibition zone (DIZ) (Cyberlindnera jadinii): inactive
